Reference: ChEMBL document CHEMBL4138137, “Discovery of Novel 5-(Piperazine-1-carbonyl)pyridin-2(1H)-one Derivatives as Orally eIF4A3-Selective Inhibitors” (ACS Med Chem Lett, 2017)
pIC50: −log10 of the molar value. ≈ marks a conversion by molar mass, not a printed value.

What was measured:
[1] = Metabolic stability in mouse microsomes; format: ADME, Microsome; details: read-out: Stability
Method in brief: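 Metabolic stability measured in mouse liver microsomes, expressed in μL/min/mg.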

[2] = Solubility of the compound at pH 6.8; format: physicochemical; details: buffer
Method in brief: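 Solubility measured at pH 6.8.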

[3] = molecular target: MDR1 (ABCB1, P-glycoprotein) (Homo sapiens, UniProt P08183); assay: Substrate activity at MDR1 (unknown origin) assessed as efflux ratio of permeability; format: ADME; details: not told
MDR1 (ABCB1, P-glycoprotein), sequence (P08183 whole entry): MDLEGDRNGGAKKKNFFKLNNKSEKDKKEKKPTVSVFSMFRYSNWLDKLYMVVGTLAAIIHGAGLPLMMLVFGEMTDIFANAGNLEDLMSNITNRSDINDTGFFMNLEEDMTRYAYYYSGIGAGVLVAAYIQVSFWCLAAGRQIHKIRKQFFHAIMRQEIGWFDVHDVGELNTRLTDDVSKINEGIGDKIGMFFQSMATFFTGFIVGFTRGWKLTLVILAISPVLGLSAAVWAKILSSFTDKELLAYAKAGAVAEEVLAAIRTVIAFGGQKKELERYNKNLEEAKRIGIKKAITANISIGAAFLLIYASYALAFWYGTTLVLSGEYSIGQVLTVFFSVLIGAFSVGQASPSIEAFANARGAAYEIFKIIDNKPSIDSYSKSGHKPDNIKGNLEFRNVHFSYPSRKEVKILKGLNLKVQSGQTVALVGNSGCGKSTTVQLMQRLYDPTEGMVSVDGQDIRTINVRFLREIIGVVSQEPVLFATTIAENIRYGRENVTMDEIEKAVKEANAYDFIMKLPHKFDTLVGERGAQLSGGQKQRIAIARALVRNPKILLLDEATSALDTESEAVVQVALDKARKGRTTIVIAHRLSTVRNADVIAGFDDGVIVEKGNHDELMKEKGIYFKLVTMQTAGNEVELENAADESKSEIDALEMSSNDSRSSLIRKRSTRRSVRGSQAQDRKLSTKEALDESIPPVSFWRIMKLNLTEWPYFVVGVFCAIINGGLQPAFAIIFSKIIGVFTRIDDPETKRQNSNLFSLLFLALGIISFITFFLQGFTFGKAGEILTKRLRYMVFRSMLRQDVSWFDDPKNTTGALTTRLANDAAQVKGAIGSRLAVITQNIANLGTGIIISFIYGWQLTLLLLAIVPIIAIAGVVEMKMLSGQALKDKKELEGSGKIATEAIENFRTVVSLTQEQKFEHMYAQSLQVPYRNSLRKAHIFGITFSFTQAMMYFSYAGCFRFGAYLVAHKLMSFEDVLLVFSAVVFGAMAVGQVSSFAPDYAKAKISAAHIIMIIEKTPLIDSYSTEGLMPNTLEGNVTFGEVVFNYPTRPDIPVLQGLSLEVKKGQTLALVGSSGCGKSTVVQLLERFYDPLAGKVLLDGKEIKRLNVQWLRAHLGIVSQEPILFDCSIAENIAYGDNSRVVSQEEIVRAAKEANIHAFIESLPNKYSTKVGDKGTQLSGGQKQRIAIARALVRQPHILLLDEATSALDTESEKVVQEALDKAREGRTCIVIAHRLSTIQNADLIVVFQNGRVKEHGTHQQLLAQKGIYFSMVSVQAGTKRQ
Method in brief: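 Efflux ratio measured in vitro in an MDR1-overexpressing cell line.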

[4] = molecular target: Eukaryotic initiation factor 4A-III (Homo sapiens, UniProt P38919); assay: Inhibition of MLN51-induced full length recombinant human N-terminal His6/SUMO-tagged eIF4A3 RNA dependent ATPase activity expressed in Escherichia coli BL21(DE3) using single stranded poly(U) RNA as substrate after 30 mins by ADP-Glo luminescence assay
Eukaryotic initiation factor 4A-III, sequence (P38919 whole entry): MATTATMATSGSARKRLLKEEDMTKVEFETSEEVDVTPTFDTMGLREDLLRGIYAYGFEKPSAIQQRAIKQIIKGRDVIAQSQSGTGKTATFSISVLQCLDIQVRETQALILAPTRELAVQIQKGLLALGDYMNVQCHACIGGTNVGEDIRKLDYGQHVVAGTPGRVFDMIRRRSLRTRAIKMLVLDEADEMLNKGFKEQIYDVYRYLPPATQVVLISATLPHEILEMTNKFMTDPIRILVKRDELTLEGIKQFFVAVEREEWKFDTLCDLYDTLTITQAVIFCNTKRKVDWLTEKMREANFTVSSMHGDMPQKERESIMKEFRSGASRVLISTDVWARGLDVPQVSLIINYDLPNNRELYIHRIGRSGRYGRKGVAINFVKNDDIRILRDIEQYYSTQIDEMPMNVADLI
Method in brief: (§1)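 IC50 reported as the mean of duplicate experiments with 95% confidence intervals.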

[5] = AUC (0 to 8 hrs) in ICR mouse at 1 mg/kg, po administered as cassette dose; format: ADME, organism-based; parameters: dose 1 mg/kg, time < 8 hr, route oral; details: in vivo
Method in brief: (§2)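 Cassette PK in male ICR mice, n = 3; dosed i.v. at 0.1 mg/kg and p.o. at 1 mg/kg. AUC taken over 0 to 8 h after oral dosing; bioavailability derived from the oral and i.v. exposures.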

[6] = Oral bioavailability in ICR mouse at 1 mg/kg administered as cassette dose; format: ADME, organism-based; details: in vivo; method in brief: as §2
[7] = molecular target: Eukaryotic initiation factor 4A-II (Homo sapiens, UniProt Q14240); assay: Inhibition of eIF4G-induced full length recombinant human N-terminal His6/SUMO-tagged eIF4A2 RNA dependent ATPase activity using single stranded poly(U) RNA as substrate after 40 mins by ADP-Glo luminescence assay; method in brief: as §1
Eukaryotic initiation factor 4A-II, sequence (Q14240 whole entry): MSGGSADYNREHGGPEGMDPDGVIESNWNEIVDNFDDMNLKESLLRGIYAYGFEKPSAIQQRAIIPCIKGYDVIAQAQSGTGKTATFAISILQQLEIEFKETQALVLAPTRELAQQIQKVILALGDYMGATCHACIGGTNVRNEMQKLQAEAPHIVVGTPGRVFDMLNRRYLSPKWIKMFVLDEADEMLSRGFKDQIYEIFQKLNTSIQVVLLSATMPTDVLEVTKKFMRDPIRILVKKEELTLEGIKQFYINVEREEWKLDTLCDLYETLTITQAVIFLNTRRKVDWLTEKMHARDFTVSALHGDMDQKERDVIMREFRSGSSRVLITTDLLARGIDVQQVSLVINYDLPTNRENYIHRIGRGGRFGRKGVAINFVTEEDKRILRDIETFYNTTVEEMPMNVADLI

Mus musculus [8] = assay: Toxicity in BALB/cA Jc1 nude mouse xenografted with human HCT116 cells assessed as reduction in body weight at 100 mg/kg, po bid administered for 14 days measured twice per week; format: organism-based; parameters: scale not given: the % may be the effect or the level left; details: in vivo, 336 h
Method in brief: (§3)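 HCT-116 xenograft mice dosed orally at 100 mg/kg twice daily for 14 days in a solubilizing formulation. Efficacy expressed as T/C versus a vehicle group, with Dunnett's test; body weight change monitored over the study.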

Mus musculus [9] = assay: In vivo inhibition of NMD in BALB/cA Jc1 nude mouse xenografted with human HCT116 cells assessed as upregulation of SC35 1.6 kb mRNA expression level in tumor at 100 mg/kg, po administered as single dose measured after 24 hrs by qPCR analysis relative to control; format: functional
Method in brief: (§4)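 HCT-116 xenograft mice given a single oral dose of 100 mg/kg in a solubilizing formulation. Tumour SC35 1.6 kb mRNA expression measured at 4, 8 and 24 h after dosing.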

HCT-116 [10] = assay: Antitumor activity against human HCT116 cells xenografted in BALB/cA Jc1 nude mouse assessed as reduction in tumor volume at 100 mg/kg, po bid administered for 14 days measured twice per week relative to control; format: functional; method in brief: as §3
[11] = molecular target: U5 small nuclear ribonucleoprotein 200 kDa helicase (Homo sapiens, UniProt O75643); assay: Inhibition of human recombinant N-terminal full length His-tagged BRR2 RNA dependent ATPase activity expressed in baculovirus infected Sf9 insect cells using single stranded poly(U) RNA as substrate after 30 mins by ADP-Glo luminescence assay; method in brief: as §1
U5 small nuclear ribonucleoprotein 200 kDa helicase, sequence (O75643 whole entry): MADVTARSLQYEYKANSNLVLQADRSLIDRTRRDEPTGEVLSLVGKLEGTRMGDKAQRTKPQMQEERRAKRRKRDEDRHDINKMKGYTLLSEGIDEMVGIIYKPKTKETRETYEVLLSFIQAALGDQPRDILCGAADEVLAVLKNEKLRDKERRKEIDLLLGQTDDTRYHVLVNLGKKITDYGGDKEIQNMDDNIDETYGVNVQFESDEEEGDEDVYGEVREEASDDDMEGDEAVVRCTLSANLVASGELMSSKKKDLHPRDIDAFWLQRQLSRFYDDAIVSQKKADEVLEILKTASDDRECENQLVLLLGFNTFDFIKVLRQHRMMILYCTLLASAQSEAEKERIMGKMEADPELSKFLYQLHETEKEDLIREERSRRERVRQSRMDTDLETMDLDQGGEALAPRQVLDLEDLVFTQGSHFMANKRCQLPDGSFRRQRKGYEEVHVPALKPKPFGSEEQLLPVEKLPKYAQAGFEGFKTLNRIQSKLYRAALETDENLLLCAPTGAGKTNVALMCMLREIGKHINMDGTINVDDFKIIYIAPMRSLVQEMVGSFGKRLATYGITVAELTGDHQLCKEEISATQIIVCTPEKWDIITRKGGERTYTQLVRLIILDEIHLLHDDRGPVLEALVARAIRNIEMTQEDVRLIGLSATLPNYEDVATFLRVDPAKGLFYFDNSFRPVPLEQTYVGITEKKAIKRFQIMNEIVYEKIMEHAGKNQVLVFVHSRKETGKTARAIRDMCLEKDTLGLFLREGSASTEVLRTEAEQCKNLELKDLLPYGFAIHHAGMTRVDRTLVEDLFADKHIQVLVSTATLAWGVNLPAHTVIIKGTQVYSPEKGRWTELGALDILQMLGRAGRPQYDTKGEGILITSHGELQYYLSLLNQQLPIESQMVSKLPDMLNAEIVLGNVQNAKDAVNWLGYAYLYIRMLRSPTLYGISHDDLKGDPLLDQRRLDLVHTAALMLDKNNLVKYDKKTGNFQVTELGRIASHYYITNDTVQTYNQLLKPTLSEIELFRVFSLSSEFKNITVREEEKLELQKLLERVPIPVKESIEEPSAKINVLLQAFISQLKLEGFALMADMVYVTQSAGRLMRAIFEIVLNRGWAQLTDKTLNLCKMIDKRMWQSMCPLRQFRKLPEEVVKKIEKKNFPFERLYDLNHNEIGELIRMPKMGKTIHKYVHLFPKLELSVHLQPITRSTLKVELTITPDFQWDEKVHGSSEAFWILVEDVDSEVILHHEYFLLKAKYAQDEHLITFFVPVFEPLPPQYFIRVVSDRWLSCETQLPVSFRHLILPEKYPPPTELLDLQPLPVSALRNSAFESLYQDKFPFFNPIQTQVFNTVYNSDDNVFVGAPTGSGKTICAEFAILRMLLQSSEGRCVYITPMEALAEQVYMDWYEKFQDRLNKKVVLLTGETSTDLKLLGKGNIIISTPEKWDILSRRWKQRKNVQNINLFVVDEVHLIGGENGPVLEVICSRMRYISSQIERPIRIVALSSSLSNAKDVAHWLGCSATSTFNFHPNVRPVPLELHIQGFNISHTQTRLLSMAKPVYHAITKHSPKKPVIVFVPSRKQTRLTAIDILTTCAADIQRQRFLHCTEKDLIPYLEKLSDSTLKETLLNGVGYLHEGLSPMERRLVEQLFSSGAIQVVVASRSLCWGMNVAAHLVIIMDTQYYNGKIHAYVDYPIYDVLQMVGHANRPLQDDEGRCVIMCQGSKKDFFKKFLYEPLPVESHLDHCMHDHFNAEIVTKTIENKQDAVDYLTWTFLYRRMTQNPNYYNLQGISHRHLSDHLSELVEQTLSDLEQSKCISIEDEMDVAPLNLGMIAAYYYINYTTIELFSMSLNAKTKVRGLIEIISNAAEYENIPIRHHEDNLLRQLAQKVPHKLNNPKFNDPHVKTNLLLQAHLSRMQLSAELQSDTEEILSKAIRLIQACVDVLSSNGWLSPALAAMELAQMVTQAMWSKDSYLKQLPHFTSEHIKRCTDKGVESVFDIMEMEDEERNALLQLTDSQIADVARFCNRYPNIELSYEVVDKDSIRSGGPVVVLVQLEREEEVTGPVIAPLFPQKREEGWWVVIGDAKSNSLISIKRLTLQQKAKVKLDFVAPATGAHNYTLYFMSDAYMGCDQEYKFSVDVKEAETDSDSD

[12] = molecular target: Eukaryotic initiation factor 4A-I (Homo sapiens, UniProt P60842); assay: Inhibition of eIF4G-induced full length recombinant human N-terminal His6/SUMO-tagged eIF4A1 RNA dependent ATPase activity expressed in Escherichia coli BL21(DE3) using single stranded poly(U) RNA as substrate after 40 mins by ADP-Glo luminescence assay; method in brief: as §1
Eukaryotic initiation factor 4A-I, sequence (P60842 whole entry): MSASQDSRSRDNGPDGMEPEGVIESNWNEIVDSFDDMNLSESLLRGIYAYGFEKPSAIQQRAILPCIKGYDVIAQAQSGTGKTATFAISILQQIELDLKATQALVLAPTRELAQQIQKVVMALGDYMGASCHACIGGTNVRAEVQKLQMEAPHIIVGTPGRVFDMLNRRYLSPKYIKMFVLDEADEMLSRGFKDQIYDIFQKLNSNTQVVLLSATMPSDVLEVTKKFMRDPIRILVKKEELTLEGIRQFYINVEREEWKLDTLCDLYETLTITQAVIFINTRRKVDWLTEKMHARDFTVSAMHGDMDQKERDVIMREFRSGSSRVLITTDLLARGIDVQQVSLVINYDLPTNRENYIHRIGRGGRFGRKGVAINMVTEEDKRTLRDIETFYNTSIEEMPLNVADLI

Mus musculus [13] = assay: In vivo inhibition of NMD in BALB/cA Jc1 nude mouse xenografted with human HCT116 cells assessed as upregulation of SC35 1.6 kb mRNA expression level in tumor at 100 mg/kg, po administered as single dose measured after 4 hrs by qPCR analysis relative to control; format: functional; method in brief: as §4
[14] = molecular target: T1, ATP-dependent RNA helicase DHX29 (Homo sapiens, UniProt Q7Z478); assay: Inhibition of human recombinant N-terminal full length FLAG-His-tagged DHX29 RNA dependent ATPase activity expressed in baculovirus infected Sf9 insect cells using single stranded poly(U) RNA as substrate after 30 mins by ADP-Glo luminescence assay; method in brief: as §1
T1 sequence (Q7Z478 whole entry): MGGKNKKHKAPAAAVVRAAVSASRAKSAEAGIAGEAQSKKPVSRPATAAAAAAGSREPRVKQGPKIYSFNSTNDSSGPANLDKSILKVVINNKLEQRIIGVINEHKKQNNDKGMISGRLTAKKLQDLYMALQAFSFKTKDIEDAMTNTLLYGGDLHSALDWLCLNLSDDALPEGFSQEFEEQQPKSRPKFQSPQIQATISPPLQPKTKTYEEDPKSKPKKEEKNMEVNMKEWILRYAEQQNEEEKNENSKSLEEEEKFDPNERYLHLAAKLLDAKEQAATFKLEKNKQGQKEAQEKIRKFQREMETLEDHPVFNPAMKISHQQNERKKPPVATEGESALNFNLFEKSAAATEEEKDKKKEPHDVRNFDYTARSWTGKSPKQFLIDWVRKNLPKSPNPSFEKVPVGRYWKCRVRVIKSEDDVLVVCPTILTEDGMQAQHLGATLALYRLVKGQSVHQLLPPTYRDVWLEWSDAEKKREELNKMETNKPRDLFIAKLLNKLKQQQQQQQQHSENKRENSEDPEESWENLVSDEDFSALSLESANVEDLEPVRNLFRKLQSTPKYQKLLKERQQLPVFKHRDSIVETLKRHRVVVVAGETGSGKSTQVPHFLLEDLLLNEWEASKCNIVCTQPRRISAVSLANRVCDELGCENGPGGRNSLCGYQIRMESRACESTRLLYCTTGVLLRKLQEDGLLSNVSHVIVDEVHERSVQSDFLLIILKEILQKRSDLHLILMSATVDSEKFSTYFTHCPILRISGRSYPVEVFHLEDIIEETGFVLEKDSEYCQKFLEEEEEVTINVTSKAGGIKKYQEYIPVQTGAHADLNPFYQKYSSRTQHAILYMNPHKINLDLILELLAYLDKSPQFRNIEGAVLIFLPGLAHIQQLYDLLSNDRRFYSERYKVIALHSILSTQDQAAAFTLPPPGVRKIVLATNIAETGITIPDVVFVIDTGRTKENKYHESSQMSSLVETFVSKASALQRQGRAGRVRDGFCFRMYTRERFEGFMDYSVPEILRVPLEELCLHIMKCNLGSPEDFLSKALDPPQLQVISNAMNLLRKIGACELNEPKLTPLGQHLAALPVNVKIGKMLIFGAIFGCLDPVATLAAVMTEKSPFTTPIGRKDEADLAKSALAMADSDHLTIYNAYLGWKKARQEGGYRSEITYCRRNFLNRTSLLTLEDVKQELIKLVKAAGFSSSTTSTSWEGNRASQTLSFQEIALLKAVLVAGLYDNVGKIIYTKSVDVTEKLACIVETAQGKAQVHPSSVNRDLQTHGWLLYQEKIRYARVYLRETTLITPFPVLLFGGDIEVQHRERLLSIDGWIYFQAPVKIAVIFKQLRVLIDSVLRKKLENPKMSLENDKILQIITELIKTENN

Mus musculus [15] = assay: In vivo inhibition of NMD in BALB/cA Jc1 nude mouse xenografted with human HCT116 cells assessed as upregulation of SC35 1.6 kb mRNA expression level in tumor at 100 mg/kg, po administered as single dose measured after 8 hrs by qPCR analysis relative to control; format: functional; method in brief: as §4
Homo sapiens [16] = organism: Homo sapiens; assay: Inhibition of NMD in human HCT116 cells assessed as upregulation of SC35 1.6 kb mRNA expression level at 1 uM after 6 hrs by qPCR analysis relative to control; format: cell-based
Method in brief: (§5)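 HCT-116 colorectal carcinoma cells treated for 6 h at 1, 3 or 10 μM. SC35 1.6 kb mRNA level expressed as fold change relative to control. Data representative of three independent experiments.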

HCT-116 [17] = assay: Growth inhibition of human HCT116 cells after 3 days by CellTiter-Glo luminescence assay; format: functional; details: HCT-116, 72 h
Method in brief: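 HCT-116 cells exposed to compound for 72 h; growth read as intracellular ATP amount. GI50 derived by curve fitting. Data representative of three independent experiments.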

Homo sapiens [18] = organism: Homo sapiens; assay: Inhibition of NMD in human HCT116 cells assessed as upregulation of SC35 1.6 kb mRNA expression level at 10 uM after 6 hrs by qPCR analysis relative to control; format: cell-based; method in brief: as §5
Homo sapiens [19] = organism: Homo sapiens; assay: Inhibition of NMD in human HCT116 cells assessed as upregulation of SC35 1.6 kb mRNA expression level at 3 uM after 6 hrs by qPCR analysis relative to control; format: cell-based; method in brief: as §5

Structure (SMILES)	microsomal CLint [1] [µL/min/mg]	solubility [2] [µg/mL]	pIC50 [4]	AUC(0-t) at 8 h [5] [ng·h/mL]	bioavailability [6] [%]	further results
N#Cc1cccc(-c2cc(C(=O)N3CCN(C(=O)c4ccc(Br)cn4)[C@@H](c4ccc(Cl)cc4)C3)c[nH]c2=O)c1	113	2.4 (≈ 3.98 µM)	7.30	–	–	efflux ratio [3]: 35
O=C(c1c[nH]c(=O)c2ccccc12)N1CCN(C(=O)c2ccc(Cl)cc2)C(c2ccc(Cl)cc2)C1 (configuration not stated)	–	–	5.89	–	–	–
O=C(c1c[nH]c(=O)c2ccccc12)N1CCN(C(=O)c2ccc(Br)cc2)[C@@H](c2ccc(Cl)cc2)C1	16	11 (≈ 20 µM)	6.54	97.3	9.6	–
O=C(c1ccnc2ccccc12)N1CCN(C(=O)c2ccc(Br)cc2)[C@@H](c2ccc(Cl)cc2)C1	143	3.2 (≈ 5.98 µM)	5.57	129	19.7	–
O=C(c1cnn2cc(Br)ccc12)N1CCN(C(=O)c2ccc(Br)cn2)[C@@H](c2ccc(Cl)cc2)C1	207	3.8 (≈ 6.29 µM)	6.55	55.9	11.4	–
O=C(c1cncc2ccccc12)N1CCN(C(=O)c2ccc(Br)cc2)[C@@H](c2ccc(Cl)cc2)C1	202	5.1 (≈ 9.54 µM)	5.80	1.5	0.4	–
Cn1cc(C(=O)N2CCN(C(=O)c3ccc(Br)cn3)[C@@H](c3ccc(Cl)cc3)C2)cc(-c2cccc(C#N)c2)c1=O	6	12 (≈ 19.5 µM)	7.00	147	16.1	pIC50 [7]: < 4.00; Activity (Mus musculus [8]): < 5%; fold change (FC) (Mus musculus [9]): 1.2; T/C (HCT-116 [10]): 54%; efflux ratio [3]: 25; pIC50 [11]: < 4.00; pIC50 [12]: < 4.00; fold change (FC) (Mus musculus [13]): 4; pIC50 [14]: < 4.00; fold change (FC) (Mus musculus [15]): 2.5; fold change (FC) (Homo sapiens [16]): 2.17; GI50 (HCT-116 [17]): 1340 nM; fold change (FC) (Homo sapiens [18]): 19.1; fold change (FC) (Homo sapiens [19]): 8.41
O=C(c1cnn2cc(Br)ccc12)N1CCN(C(=O)c2ccc(Br)cc2)[C@@H](c2ccc(Cl)cc2)C1	227	0.46 (≈ 0.763 µM)	–	9	5.7	efflux ratio [3]: 0.9; GI50 (HCT-116 [17]): 3060 nM

Further lines, with some results ahead:

microsomal CLint [1] [µL/min/mg]	solubility [2] [µg/mL]	pIC50 [4]	AUC(0-t) at 8 h [5] [ng·h/mL]	bioavailability [6] [%]	Structure (SMILES)	further results
–	–	6.72	–	–	N#Cc1cccc(-c2cc(C(=O)N3CCN(C(=O)c4ccc(Cl)cc4)C(c4ccc(Cl)cc4)C3)c[nH]c2=O)c1 (configuration not stated)	–
–	–	5.96	–	–	O=C(c1c[nH]c(=O)c(-c2ccc(Cl)cc2)c1)N1CCN(C(=O)c2ccc(Cl)cc2)C(c2ccc(Cl)cc2)C1 (configuration not stated)	–
–	–	6.15	–	–	O=C(c1c[nH]c(=O)c(-c2cccc(C(F)(F)F)c2)c1)N1CCN(C(=O)c2ccc(Cl)cc2)C(c2ccc(Cl)cc2)C1 (configuration not stated)	–
–	–	6.54	–	–	O=C(c1c[nH]c(=O)c(-c2cccc(Cl)c2)c1)N1CCN(C(=O)c2ccc(Cl)cc2)C(c2ccc(Cl)cc2)C1 (configuration not stated)	–
–	–	6.38	–	–	O=C(c1c[nH]c(=O)c(-c2ccccc2Cl)c1)N1CCN(C(=O)c2ccc(Cl)cc2)C(c2ccc(Cl)cc2)C1 (configuration not stated)	–
–	–	6.39	–	–	O=C(c1c[nH]c(=O)c(-c2ccccc2)c1)N1CCN(C(=O)c2ccc(Cl)cc2)C(c2ccc(Cl)cc2)C1 (configuration not stated)	–
–	–	6.31	–	–	CS(=O)(=O)c1cccc(-c2cc(C(=O)N3CCN(C(=O)c4ccc(Cl)cc4)C(c4ccc(Cl)cc4)C3)c[nH]c2=O)c1 (configuration not stated)	–
